Blank lines part the entries; values can stand above or below the compound they belong to. Where a SMILES comes first, the peptide text is derived from it. The star is where a group is joined. Palmitoyl = CCCCCCCCCCCCCCCC(=O)*
What was measured:
[1] = test system: human platelets; experiment: 12; type: cell-based; settings: 10 μM 12(S)-HETE, fura-2-labeled human platelets
Procedure, shortened: (§1)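 Gel-purified platelets loaded with 2.5 μM fura-2/AM, 30 min at 37 °C. Emission recorded at 510 nm with dual excitation at 340/380 nm. For line 6, platelets preincubated with test compound or vehicle before AYPGKF.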

[2] = test system: p38 MAPK phosphorylation; experiment: Immunoblot of 12; type: cell-based, human
Procedure, shortened: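 Gel-purified human platelets incubated in an aggregometer at 37 °C with 12(S)-HETE, with or without 1 or 3 μM test compound, for various times. Solubilised in SDS-PAGE sample buffer and run on 10% SDS-PAGE at equal protein. Immunoblotted for phospho-p38 (Thr180/Tyr182).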

[3] = biological target: T1, GPR31 (Homo sapiens, UniProt O00270); experiment: 12; type: cell-based; settings: 10 and 20 μM 12(S)-HETE, fura-2-labeled GPR31/CHO cells
Procedure, shortened: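 Human GPR31 transiently transfected into CHO cells. Cells labelled with fura-2 and challenged with 12(S)-HETE; Ca2+ flux followed over time.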
Target sequence in this assay (O00270 whole entry, species assumed): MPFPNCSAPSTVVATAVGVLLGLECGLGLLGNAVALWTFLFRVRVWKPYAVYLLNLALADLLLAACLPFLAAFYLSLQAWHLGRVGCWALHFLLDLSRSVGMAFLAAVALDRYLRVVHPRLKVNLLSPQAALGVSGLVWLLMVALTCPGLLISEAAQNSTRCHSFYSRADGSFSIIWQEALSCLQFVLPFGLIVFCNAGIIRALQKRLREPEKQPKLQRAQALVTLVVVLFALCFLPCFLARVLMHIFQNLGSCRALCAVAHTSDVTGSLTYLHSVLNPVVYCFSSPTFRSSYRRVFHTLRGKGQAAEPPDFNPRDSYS

[4] = biological target: T1, GPR31; experiment: 12; type: cell-based; settings: 100 nmol/L 12(S)-HETE, human platelets, signal at 15 to 120 minutes
Procedure, shortened: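 Gel-purified human platelets pretreated with test compound at graded levels, then activated with 12(S)-HETE. Lysis on ice for 10 min in Tris-HCl pH 7.5 buffer with NP-40, DTT and protease inhibitors, then cleared at 14 000 g. Rap1-GTP pulled down with RalGDS-RBD agarose, 60 min at 4 °C. Detected by 15% SDS-PAGE and anti-Rap1 immunoblot; lysate aliquots used for total Rap1. IC50 from dose response.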
Target sequence in this assay (O00270 whole entry): as the sequence (O00270 whole entry, species assumed) above

[5] = biological target: T1, GPR31; experiment: Cre-luciferase activation assay in GPR31-transfected CHO cells; type: cell-based; settings: 6 hours
Procedure, shortened: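 CHO cells cotransfected by lipofection with Cre-luciferase and GPR31 plasmids, 8 μg each. Cells plated and treated 6 h with 10 μM forskolin with or without 300 nmol/L 12(S)-HETE. Cells then lysed and luciferase activity read as relative light units.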
Target sequence in this assay (O00270 whole entry, species assumed): as above

[6] = test system: human platelets; experiment: Platelet aggregation by 12; type: cell-based; settings: 5, 10 and 20 μmol/L 12(S)-HETE, human PRP
[7] = test system: platelet-rich plasma; experiment: Thrombin-induced clot retraction in PRP; type: cell-based, human; settings: 10 or 30 μM inhibitor, 3 nmol/L thrombin, RT, 15 minutes to 4 hours
Procedure, shortened: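 Citrated platelet-rich plasma adjusted to […] and diluted in PBS with red blood cells in glass tubes. CaCl2 added to a final 0.5 mmol/L. Pretreated with 10 or 30 μM test compound, P2Y12 inhibitor or vehicle. Clotting started with 3 or 10 nmol/L thrombin at room temperature. Clots photographed at 0, 5, 10, 15 and 30 min and at 1, 2 and 4 h.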

[8] = test system: Rap1; experiment: Thrombin-induced Rap1 activation in human platelets; type: cell-based; settings: GPR310 3 μM, AZD1283 10 μM or dual; 3 nmol/L thrombin, 15 min, gel-purified platelets
[9] = test system: RASA3; experiment: Thrombin-induced RASA3 membrane localization in human platelets; type: cell-based; settings: GPR310 1 μM, AZD1283 10 μM, dual, or LY294002 10 μM, 3 nmol/L thrombin
[10] = test system: Rap1; experiment: AYPGKF; type: cell-based; settings: human platelets, peak shifted from 5 to 15 minutes
[11] = test system: IL-8 receptor CXCR1/2; experiment: Calcium flux in human neutrophils, IL-8; type: cell-based; settings: GPR310 6 μM, 50 nmol/L IL-8
[12] = test system: ADP receptors; experiment: Calcium flux, ADP; type: cell-based, human; settings: GPR310 6 μM; 20 μM ADP
[13] = biological target: T2, PAR1 (Homo sapiens, UniProt P25116); experiment: Calcium flux in HEK293 recombinant system, SFLLRN; type: cell-based; settings: GPR310 6 μM, 100 μM SFLLRN
T2 sequence (P25116 22-425): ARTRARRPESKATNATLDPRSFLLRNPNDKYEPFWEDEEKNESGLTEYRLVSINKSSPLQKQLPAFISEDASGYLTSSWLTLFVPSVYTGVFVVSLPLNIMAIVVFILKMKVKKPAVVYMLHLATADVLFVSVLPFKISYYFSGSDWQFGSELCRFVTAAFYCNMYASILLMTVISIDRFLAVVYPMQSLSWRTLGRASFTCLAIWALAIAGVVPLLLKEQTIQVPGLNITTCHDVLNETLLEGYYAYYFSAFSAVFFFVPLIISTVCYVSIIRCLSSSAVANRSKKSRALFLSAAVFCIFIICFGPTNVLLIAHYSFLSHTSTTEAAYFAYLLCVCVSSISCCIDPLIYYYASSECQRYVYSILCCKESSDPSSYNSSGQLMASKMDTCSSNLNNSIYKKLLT

[14] = test system: PAR4; experiment: AYPGKF-mediated calcium flux in human platelets; type: cell-based; settings: 3 μM GPR310, 160 μM AYPGKF, fura-2-labeled human platelets
Procedure, shortened: as §1

[15] = Pharmacokinetics of sc injected pepducin in mouse plasma; type: in vivo; settings: CD-1, mouse, 10 mg/kg
Procedure, shortened: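 CD-1 mice given 10 mg/kg test compound subcutaneously in 10% DMSO. Vena cava blood drawn into heparin at 5, 15 and 30 min and 1, 4, 5, 14 and 24 h. Pepducin extracted from plasma and quantified by LC-MS to obtain peak level and terminal elimination.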

[16] = test system: PAR1; experiment: PAR1; type: cell-based, human
[17] = test system: pAKT, pERK; experiment: Immunoblot of thrombin-induced Akt and ERK phosphorylation in human platelets; type: cell-based; settings: 1 μM GPR310, 3 nmol/L thrombin, 15 min
Procedure, shortened: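 Gel-purified human platelets pretreated with or without 1 μM test compound, then stimulated with 3 nmol/L thrombin for 15 min. Equal protein resolved on 10% SDS-PAGE and immunoblotted for phospho-AKT and phospho-ERK, with β-actin as loading control.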

[18] = biological target: CXCR4 (Homo sapiens, UniProt P61073); experiment: Calcium flux in human neutrophils, SDF1α; type: cell-based; settings: GPR310 6 μM, 100 nmol/L SDF1α
Sequence of CXCR4 (P61073 whole entry): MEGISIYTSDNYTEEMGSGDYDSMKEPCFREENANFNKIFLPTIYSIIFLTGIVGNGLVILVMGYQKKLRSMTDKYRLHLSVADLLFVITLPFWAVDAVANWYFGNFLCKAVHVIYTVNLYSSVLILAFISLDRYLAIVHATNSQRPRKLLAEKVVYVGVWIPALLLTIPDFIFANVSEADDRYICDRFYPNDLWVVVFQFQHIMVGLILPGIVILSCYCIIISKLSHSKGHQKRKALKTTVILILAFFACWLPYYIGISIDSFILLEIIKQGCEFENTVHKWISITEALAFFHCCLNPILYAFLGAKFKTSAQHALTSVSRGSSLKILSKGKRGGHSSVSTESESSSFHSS

[19] = test system: mouse platelets; experiment: AYPGKF-induced aggregation and ATP release in mouse PRP; type: cell-based; settings: 30 μM GPR310 spiked, 100 μM AYPGKF
Procedure, shortened: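 Mouse platelet-rich plasma spiked with test compound, then stimulated with 100 μM AYPGKF. Run at 37 °C with stirring at 900 rpm in a lumi-aggregometer. Aggregation and dense-granule ATP release recorded together; ATP detected with luciferin/luciferase reagent and calibrated against an ATP standard.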

[20] = biological target: T3, PAR2 (Homo sapiens, UniProt P55085); experiment: Calcium flux, recombinant PAR2, SLIGRL; type: cell-based; settings: GPR310 6 μM; 100 μM SLIGRL
T3 sequence (P55085 26-397): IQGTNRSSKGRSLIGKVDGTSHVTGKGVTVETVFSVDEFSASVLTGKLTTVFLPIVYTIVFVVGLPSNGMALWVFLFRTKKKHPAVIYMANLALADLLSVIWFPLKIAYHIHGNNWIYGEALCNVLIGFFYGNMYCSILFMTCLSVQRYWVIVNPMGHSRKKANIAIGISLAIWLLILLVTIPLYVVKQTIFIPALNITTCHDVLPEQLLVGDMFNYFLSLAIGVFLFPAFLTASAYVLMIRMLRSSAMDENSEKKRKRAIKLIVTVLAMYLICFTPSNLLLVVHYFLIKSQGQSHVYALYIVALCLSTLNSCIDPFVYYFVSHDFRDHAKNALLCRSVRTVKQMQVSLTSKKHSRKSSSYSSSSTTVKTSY

[21] = test system: human platelets; experiment: Collagen-mediated human platelet aggregation; type: cell-based; settings: 10 μg/mL collagen; 3 μmol/L GPR310 or 30 μmol/L ML355; P<0.001
[22] = Tail bleeding time; type: in vivo, mouse; settings: mice, 4 hours after 5 and 10 mg/kg sc, n=10
Procedure, shortened: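 Mice anaesthetised 4 h after subcutaneous test compound or vehicle and kept on a 37 °C homeothermic blanket. Tail transected 5 mm from the tip and immersed at once in 37 °C saline. Time to cessation recorded; cessation counted only once bleeding had stopped for 1 min.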

[23] = test system: mouse platelets; experiment: Ex vivo platelet aggregation after sc dosing; type: in vivo; settings: mice, 10 mg/kg sc, 4 h; AYPGKF 100 μmol/L or thrombin 10 nmol/L
[24] = test system: PAR4; experiment: PAR4; type: cell-based, human; settings: 30 μmol/L ML355, 2 min preincubation, 160 μmol/L AYPGKF, aggregation at 15 min

Compound: CCCCC/C=C\C[C@H](O)/C=C/C=C\C/C=C\CCCC(=O)O [12(S)-HETE]
calcium flux [1]: negligible
p38 MAPK phosphorylation activation ([2]; 100 nmol/L 12(S)-HETE, 15 minutes, human platelets): rapidly (15 minutes) activated
calcium mobilization [3]: low but detectable calcium transients
Rap1-GTP activation [4]: strongly activated
inhibition of AC (adenylyl cyclase) activity ([5]; 300 nmol/L 12(S)-HETE with 10 μM forskolin, not observed in Cre-luci controls): significant inhibition
activation of platelet aggregation [6]: failed to effectively activate platelet aggregation

Compound: CCOC(=O)c1cc(C#N)c(N2CCC(C(=O)NS(=O)(=O)Cc3ccccc3)CC2)nc1C [AZD1283, reference compound]
clot retraction time vs vehicle [7]: longer clot retraction times
inhibition of thrombin-induced Rap1 activation [8]: partially suppressed
suppression of thrombin-induced RASA3 appearance in plasma membrane [9]: complete suppression

Compound: CCCCCCCCCCCCCCCC(=O)N[C@@H](CCCNC(=N)N)C(=O)N[C@@H](C)C(=O)N[C@@H](CC(C)C)C(=O)N[C@@H](CCC(N)=O)C(=O)N[C@@H](CCCCN)C(=O)N[C@@H](CCCNC(=N)N)C(=O)N[C@@H](CC(C)C)C(=O)N[C@@H](CCCNC(=N)N)C(=O)N[C@@H](CCC(=O)O)C(=O)N1CCC[C@H]1C(=O)N[C@@H](CCC(=O)O)C(=O)N[C@@H](CCCCN)C(=O)N[C@@H](CCC(N)=O)C(=O)N1CCC[C@H]1C(=O)N[C@@H](CCCCN)C(=O)N[C@@H](CC(C)C)C(=O)N[C@@H](CCC(N)=O)C(=O)N[C@@H](CCCNC(=N)N)C(=O)N[C@@H](C)C(=O)N[C@@H](CCC(N)=O)C(=O)N[C@@H](C)C(N)=O [GPR310] (Palmitoyl-RALQKRLREPEKQPKLQRAQA-NH2; C-terminus assumed)
inhibition of AYPGKF-induced Rap1-GTP signal [10]: significantly attenuated
inhibition of calcium flux (CXCR1/2) [11]: did not inhibit
inhibition of calcium flux (ADP receptors) [12]: did not inhibit
inhibition of PAR1 calcium flux [13]: minimal inhibition
clot retraction time vs vehicle [7]: longer clot retraction times
inhibition of 12(S)-HETE-induced p38 MAPK phosphorylation ([2]; 1 to 3 μM GPR310, human platelets): completely attenuated
suppression of AYPGKF-mediated Ca2+ response [14]: 80%
Tmax [15]: 1 h
level at time molar at 4 h [15]: 3500 nM
level at time molar at 14 h [15]: 10 nM
inhibition of PAR1-mediated platelet aggregation ([16]; 10 μmol/L GPR310, 3 μM SFLLRN, gel-purified human platelets): significant inhibition
inhibition of PAR1-mediated platelet aggregation ([16]; 10 μmol/L GPR310, 10 μmol/L SFLLRN, gel-purified human platelets): no significant effect
inhibition of thrombin-induced Akt phosphorylation [17]: attenuated
inhibition of thrombin-mediated ERK activation [17]: inhibited
inhibition of thrombin-induced Rap1 activation [8]: partially suppressed
inhibition of calcium flux (CXCR4) [18]: did not inhibit
suppression of thrombin-induced RASA3 appearance in plasma membrane [9]: complete suppression
inhibition of ATP release, mouse PRP [19]: inhibited
inhibition of platelet aggregation, mouse PRP [19]: inhibited
inhibition of recombinant PAR2 calcium flux [20]: no detected inhibition
inhibition of collagen-mediated platelet aggregation [21]: almost completely inhibited
tail bleeding time vs vehicle control [22]: no difference
ex vivo antiplatelet effect at high agonist concentration [23]: reversed

Compound: COc1cccc(CNc2ccc(S(=O)(=O)Nc3nc4ccccc4s3)cc2)c1O [ML355, reference compound]
inhibition of PAR1-mediated platelet aggregation ([16]; 30 μmol/L ML355, 3 μmol/L SFLLRN): considerable inhibition
inhibition of PAR1-mediated platelet aggregation ([16]; 30 μmol/L ML355, 10 μmol/L SFLLRN): but not 10 μmol/L SFLLRN
inhibition of PAR4-mediated platelet aggregation [24]: inhibition
inhibition of collagen-mediated platelet aggregation [21]: to a similar extent

induction of cAMP-responsive element-luciferase reporter ([5]; CHO-K1 cells expressing GPR31 and Cre-luciferase, 10 μM forskolin): 10 fold
Compound: C=C[C@@]1(C)CC(=O)[C@]2(O)[C@@]3(C)[C@@H](O)CCC(C)(C)[C@@H]3[C@H](O)[C@H](OC(C)=O)[C@@]2(C)O1 [forskolin]

Reference: paper PMC8108540 (Arteriosclerosis, thrombosis, and vascular biology, 2020)
